Measurements as given in ChEMBL document CHEMBL1138240, “Identifying merozoite surface protein 4 and merozoite surface protein 7 Plasmodium falciparum protein family members specifically binding to human erythrocytes suggests a new malarial parasite-redundant survival mechanism” (J Med Chem, 2007).
The source made the active and inactive calls. The rule behind the calls is not given here. Peptide text beside a SMILES is read from it.

How the values were obtained:
Plasmodium falciparum [1] = test: Inhibition of Plasmodium falciparum FCB2 merozoite invasion of human erythrocytes at 200 uM; assay type: functional
How it was run: (§1)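 Sorbitol-synchronized P. falciparum FCB-2 was grown to late schizonts and set at 0.5% parasitemia and 5% hematocrit in RPMI 1640 with 10% O+ plasma. Peptides were added at 100 or 200 µM, in triplicate. Plates were incubated 18 h at 37 °C under 5% O2/5% CO2/90% N2. RBC were stained with hydroethidine 15 µg/mL for 30 min, washed, and read by flow cytometry (FL2). Values are mean ± SD of three experiments.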

Plasmodium falciparum [2] = test: Inhibition of Plasmodium falciparum FCB2 merozoite invasion of human erythrocytes at 100 uM; assay type: functional; design: scale not given: the % may be the effect or the level left; how it was run: as §1
Plasmodium falciparum [3] = test: Inhibition of Plasmodium falciparum FCB2 merozoite invasion of human erythrocytes at 0.5 mg/mL; assay type: functional
How it was run: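 Sorbitol-synchronized FCB-2 cultures grown to late schizont stage at 0.5% parasitemia and 5% hematocrit in RPMI 1640 with 10% O-positive plasma. Agent added in triplicate, then incubated 18 h at 37 °C under 5% O2/5% CO2/90% N2. Erythrocytes stained with 15 µg/mL hydroethidine for 30 min at 37 °C. Invasion read by flow cytometry (FL2).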

Erythrocyte [4] = test: Binding affinity to 52 kDa erythrocyte membrane protein in trypsin treated human erythrocytes at 1 mg/mL after 1 hr relative to control; assay type: cell-based
How it was run: (§2)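 Human RBC (1.5 × 10^7 cell/µL in HBS pH 7.2, 1 mL) were treated for 1 h at 37 °C with shaking. […] used neuraminidase at 150 µU/mL. […] used trypsin and chymotrypsin at 1 mg/mL final. Cells were spun and washed thrice with HBS, then tested in the 125I-peptide binding assay. Specific binding is given as % of untreated-RBC control.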

Erythrocyte [5] = test: Binding affinity to 52 kDa erythrocyte membrane protein in neuraminidase treated human erythrocytes at 1 mg/mL after 1 hr relative to control; assay type: cell-based
Erythrocyte [6] = test: Binding affinity to 52 kDa erythrocyte membrane protein in chymotrypsin treated human erythrocytes at 1 mg/mL after 1 hr relative to control; assay type: cell-based; how it was run: as §2
[7] = Binding affinity to 52 kDa erythrocyte membrane protein in human erythrocytes; assay type: cell-based
How it was run: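 Saturation binding used RBC at 1.5 × 10^7 cell/µL with 125I-peptide at 0–1800 nM, with or without 200-fold excess unlabeled peptide, for 90 min. Free label was sampled from the supernatant. Cells were washed twice with HBS and bound counts were measured by gamma counting, in triplicate. Affinity constant and sites per cell came from saturation curves; Hill coefficient came from a Hill plot.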

Erythrocyte [8] = test: Displacement of [125I]MSP-4 20494 peptide from 52 kDa erythrocyte membrane protein in human erythrocytes; assay type: cell-based
How it was run: (§3)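 Competition used 125I-labeled MSP-4 peptide 20494 at 300 nM with 1 × 10^7 human RBC. Unlabeled competitor peptides were present at 3–30 µM. Incubation was 90 min at room temperature. Cells were washed three times with HBS and cell-bound radioactivity was counted on a gamma counter.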

Plasmodium falciparum [9] = test: Inhibition of Plasmodium falciparum FCB2 merozoite invasion of human erythrocytes at […]; assay type: functional
Erythrocyte [10] = test: Displacement of [125I]MSP-4 20494 peptide from 52 kDa erythrocyte membrane protein in human erythrocytes at 30 uM; assay type: cell-based; how it was run: as §3

Row | Compound | Activity (Erythrocyte [4]) [%] | Activity (Erythrocyte [5]) [%] | Activity (Erythrocyte [6]) [%] | Kd [7] [nM] | Activity (Erythrocyte [8]) | Activity (Erythrocyte [10]) [%] | inhibition at 200 µM (Plasmodium falciparum [1]) [%] | Activity (Plasmodium falciparum [2]) [%] | inhibition at 500 µg/mL (Plasmodium falciparum [3]) [%] | inhibition (Plasmodium falciparum [9]) [%]
1 | CC(C)C[C@H](NC(=O)[C@H](CCCCN)NC(=O)[C@H](CC(=O)O)NC(=O)[C@H](CC(=O)O)NC(=O)CNC(=O)[C@H](CS)NC(=O)CN)C(=O)N[C@@H](CS)C(=O)N[C@@H](CCC(=O)O)C(=O)N[C@@H](Cc1ccc(O)cc1)C(=O)N[C@H](C(=O)NCC(=O)N[C@@H](CC(N)=O)C(=O)N[C@@H](CCCNC(=N)N)C(=O)N[C@@H](CCCNC(=N)N)C(=O)N[C@H](C(=O)N[C@@H](CCCCN)C(=O)N[C@@H](CS)C(=O)N[C@@H](CCCCN)C(=O)N[C@@H](CS)C(=O)N[C@@H](CCCCN)C(=O)O)C(C)C)C(C)C (H-GCGDDKLCEYVGNRRVKCKCK-OH) | – | – | – | – | – | – | 18 | 3 | – | –
2 | CCN(CC)CCCC(C)Nc1ccnc2cc(Cl)ccc12 (centres undefined) [CHLOROQUINE] | – | – | – | – | – | – | – | – | 100 | –
3 | H-MRILGEEKPNVDGVSTSNTPY-OH | – | – | – | – | – | – | 11 | 9 | – | –
4 | O=C(O)CN(CCOCCOCCN(CC(=O)O)CC(=O)O)CC(=O)O [EGTAZIC ACID] | – | – | – | – | – | – | – | – | – | 83
5 | H-KNVHVLINGNSIIDEIEKNEY-OH | – | – | – | – | – | – | 29 | 10 | – | –

Further lines, with some results ahead:

Row | Activity (Erythrocyte [4]) [%] | Activity (Erythrocyte [5]) [%] | Activity (Erythrocyte [6]) [%] | Kd [7] [nM] | Activity (Erythrocyte [8]) | Activity (Erythrocyte [10]) [%] | Compound | inhibition at 200 µM (Plasmodium falciparum [1]) [%] | Activity (Plasmodium falciparum [2]) [%] | inhibition at 500 µg/mL (Plasmodium falciparum [3]) [%] | inhibition (Plasmodium falciparum [9]) [%]
6 | 174 | 105 | 223 | 550 | – | – | H-IKNKKLEKLKNIVSGDFVGNY-OH | 68 | 22 | – | –
7 | – | – | – | – | inactive | – | H-MWIVKFLIVVHFFIICTINFY-OH | – | – | – | –
8 | 0 | 73 | 34 | – | – | – | H-KDKEYHEQFKNYIYGVYSYA-OH | 24 | 7 | – | –
9 | 0 | 105 | 160 | 600 | – | – | H-NLGLFGKNVLSKVKAQSETDY-OH | 59 | 9 | – | –
10 | 88 | 57 | 73 | – | – | – | H-KQNSHLSEKKIKPEEEYKKF-OH | 83 | 22 | – | –
11 | 57 | 73 | 133 | 470 | – | 50 | CC(C)C[C@H](NC(=O)[C@H](CCCCN)NC(=O)[C@H](Cc1ccc(O)cc1)NC(=O)CNC(=O)[C@H](CCC(=O)O)NC(=O)[C@H](CCCCN)NC(=O)[C@H](CS)NC(=O)[C@H](CCCCN)NC(=O)[C@H](CS)NC(=O)[C@H](CCCCN)NC(=O)[C@@H](NC(=O)[C@H](CCCNC(=N)N)NC(=O)[C@H](CCCNC(=N)N)NC(=O)[C@H](CC(N)=O)NC(=O)CNC(=O)[C@@H](NC(=O)[C@H](Cc1ccc(O)cc1)NC(=O)[C@@H](N)CCC(=O)O)C(C)C)C(C)C)C(=O)N[C@@H](CCC(=O)O)C(=O)NCC(=O)O (H-EYVGNRRVKCKCKEGYKLEG-OH) | 20 | 16 | – | –
12 | 10 | 100 | 0 | 450 | – | – | H-KPEEEYKKFLEYSFNLLNTM-OH | 49 | 9 | – | –
